Data reported in ChEMBL document CHEMBL1142136, “Contribution of target gene mutations and efflux to decreased susceptibility of Salmonella enterica serovar typhimurium to fluoroquinolones and other antimicrobials” (2007).
Converted amounts (≈) assume the structure as drawn.

Key:
Assay type in all cases: functional, Salmonella enterica subsp. enterica serovar Typhimurium
Salmonella typhimurium [1] = assay: Antimicrobial activity against Salmonella enterica serovar Typhimurium CHS38 gyrA+ with GyrA D87G mutation
Outline: (§1)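 MICs measured by broth microdilution on the Sensititre automated system and interpreted by CLSI broth microdilution standards. Ciprofloxacin was also tested by agar dilution, widening the range to 0.0075–128 μg/ml. Quality control strains were E. coli ATCC 25922 and 35218, E. faecalis ATCC 29212, S. aureus ATCC 29213 and P. aeruginosa ATCC 27853.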

Salmonella typhimurium [2] = assay: Antimicrobial activity against Salmonella enterica serovar Typhimurium S21-1 GyrA S83F mutant; outline: as §1
Salmonella typhimurium [3] = assay: Antimicrobial activity against Salmonella enterica serovar Typhimurium CHS18 tolC::Kan with GyrA S38F mutation; outline: as §1
Salmonella typhimurium [4] = assay: Antimicrobial activity against Salmonella enterica serovar Typhimurium S21-3 gyrA+ with ParC S80I mutation; outline: as §1
Salmonella typhimurium [5] = assay: Antimicrobial activity against Salmonella enterica serovar Typhimurium S21 gyrA+; outline: as §1
Salmonella typhimurium [6] = assay: Antimicrobial activity against Salmonella enterica serovar Typhimurium CHS14 acrAB::Kan with GyrA D87G mutation; outline: as §1
Salmonella typhimurium [7] = assay: Antimicrobial activity against Salmonella enterica serovar Typhimurium S21; outline: as §1
Salmonella typhimurium [8] = assay: Antimicrobial activity against Salmonella enterica serovar Typhimurium CS3 acrAB::Kan with GyrA S83F, D87N, ParC S80I mutation; outline: as §1
Salmonella typhimurium [9] = assay: Antimicrobial activity against Salmonella enterica serovar Typhimurium CS3 gyrA+ with GyrA S83F, D87N, ParC S80I mutation; outline: as §1
Salmonella typhimurium [10] = assay: Antimicrobial activity against Salmonella enterica serovar Typhimurium S21-2 with GyrA S83F, ParC S80I mutation; outline: as §1
Salmonella typhimurium [11] = assay: Antimicrobial activity against Salmonella enterica serovar Typhimurium CS3 with GyrA S83F, D87N, ParC S80I mutation; outline: as §1
Salmonella typhimurium [12] = assay: Antimicrobial activity against Salmonella enterica serovar Typhimurium CHS38 with GyrA D87G mutation; outline: as §1
Salmonella typhimurium [13] = assay: Antimicrobial activity against Salmonella enterica serovar Typhimurium CS9 with GyrA S83F, D87N, ParC S80I mutation; outline: as §1
Salmonella typhimurium [14] = assay: Antimicrobial activity against Salmonella enterica serovar Typhimurium S21-2 acrAB::Kan with GyrA S83F, ParC S80I mutation; outline: as §1
Salmonella typhimurium [15] = assay: Antimicrobial activity against Salmonella enterica serovar Typhimurium S21-4 tolC::Kan with GyrA S83F, ParC S80I mutation; outline: as §1
Salmonella typhimurium [16] = assay: Antimicrobial activity against Salmonella enterica serovar Typhimurium GyrA S21-1 acrAB::Kan with GyrA S83F mutation; outline: as §1
Salmonella typhimurium [17] = assay: Antimicrobial activity against Salmonella enterica serovar Typhimurium CHS18 acrAB::Kan with GyrA S38F mutation; outline: as §1
Salmonella typhimurium [18] = assay: Antimicrobial activity against Salmonella enterica serovar Typhimurium S21-2 gyrA+ with ParC S80I mutation; outline: as §1
Salmonella typhimurium [19] = assay: Antimicrobial activity against Salmonella enterica serovar Typhimurium CHS14 tolC::Kan with GyrA D87G mutant; outline: as §1
Salmonella typhimurium [20] = assay: Antimicrobial activity against Salmonella enterica serovar Typhimurium S21-3 tolC::Kan with GyrA S83F, ParC S80I mutation; outline: as §1
Salmonella typhimurium [21] = assay: Antimicrobial activity against Salmonella enterica serovar Typhimurium CHS38 tolC::Kan with GyrA D87G mutation; outline: as §1
Salmonella typhimurium [22] = assay: Antimicrobial activity against Salmonella enterica serovar Typhimurium CS1 acrAB::Kan with GyrA S83F, D87N, ParC S80I mutation; outline: as §1
Salmonella typhimurium [23] = assay: Antimicrobial activity against Salmonella enterica serovar Typhimurium CS9 gyrA+ with GyrA S83F, D87N, ParC S80I mutation; outline: as §1
Salmonella typhimurium [24] = assay: Antimicrobial activity against Salmonella enterica serovar Typhimurium CS1 with GyrA S83F, D87N, ParC S80I mutation; outline: as §1
Salmonella typhimurium [25] = assay: Antimicrobial activity against Salmonella enterica serovar Typhimurium S21-4 with GyrA S83F, ParC S80I mutation; outline: as §1
Salmonella typhimurium [26] = assay: Antimicrobial activity against Salmonella enterica serovar Typhimurium S21-4 gyrA+ with ParC S80I mutation; outline: as §1
Salmonella typhimurium [27] = assay: Antimicrobial activity against Salmonella enterica serovar Typhimurium S21-1 tolC::Kan with GyrA S83F mutation; outline: as §1
Salmonella typhimurium [28] = assay: Antimicrobial activity against Salmonella enterica serovar Typhimurium CHS18 with GyrA S38F mutation; outline: as §1
Salmonella typhimurium [29] = assay: Antimicrobial activity against Salmonella enterica serovar Typhimurium S21-1 gyrA+; outline: as §1
Salmonella typhimurium [30] = assay: Antimicrobial activity against Salmonella enterica serovar Typhimurium S21 tolC::Kan
Outline: (§2)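 MICs by automated broth microdilution panels, interpreted to CLSI broth microdilution standards. Ciprofloxacin additionally tested by agar dilution across 0.0075 to 128 μg/ml. Quality control strains: E. coli ATCC 25922 and 35218, Enterococcus faecalis ATCC 29212, S. aureus ATCC 29213, P. aeruginosa ATCC 27853. Test strains are kanamycin-marked deletion mutants of ground-beef isolate S21.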

Salmonella typhimurium [31] = assay: Antimicrobial activity against Salmonella enterica serovar Typhimurium CS1 tolC::Kan with GyrA S83F, D87N, ParC S80I mutation; outline: as §1
Salmonella typhimurium [32] = assay: Antimicrobial activity against Salmonella enterica serovar Typhimurium CHS18 gyrA+ with GyrA S38F mutation; outline: as §1
Salmonella typhimurium [33] = assay: Antimicrobial activity against Salmonella enterica serovar Typhimurium CS1 gyrA+ with GyrA S83F, D87N, ParC S80I mutation; outline: as §1
Salmonella typhimurium [34] = assay: Antimicrobial activity against Salmonella enterica serovar Typhimurium CHS14 with GyrA D87G mutation; outline: as §1
Salmonella typhimurium [35] = assay: Antimicrobial activity against Salmonella enterica serovar Typhimurium S21-4 acrAB::Kan with GyrA S83F, ParC S80I mutation; outline: as §1
Salmonella typhimurium [36] = assay: Antimicrobial activity against Salmonella enterica serovar Typhimurium S21-3 with GyrA S83F, ParC S80I mutation; outline: as §1
Salmonella typhimurium [37] = assay: Antimicrobial activity against Salmonella enterica serovar Typhimurium S21-3 acrAB::Kan with GyrA S83F, ParC S80I mutation; outline: as §1
Salmonella typhimurium [38] = assay: Antimicrobial activity against Salmonella enterica serovar Typhimurium S21-2 tolC::Kan with GyrA S83F, ParC S80I mutation; outline: as §1
Salmonella typhimurium [39] = assay: Antimicrobial activity against Salmonella enterica serovar Typhimurium CS9 acrAB::Kan with GyrA S83F, D87N, ParC S80I mutation; outline: as §1
Salmonella typhimurium [40] = assay: Antimicrobial activity against Salmonella enterica serovar Typhimurium S21 acrAB::Kan; outline: as §2
Salmonella typhimurium [41] = assay: Antimicrobial activity against Salmonella enterica serovar Typhimurium CHS38 acrAB::Kan with GyrA D87G mutation; outline: as §1
Salmonella typhimurium [42] = assay: Antimicrobial activity against Salmonella enterica serovar Typhimurium CS9 tolC::Kan with GyrA S83F, D87N, ParC S80I mutation; outline: as §1
Salmonella typhimurium [43] = assay: Antimicrobial activity against Salmonella enterica serovar Typhimurium CS3 tolC::Kan with GyrA S83F, D87N, parC S80I mutation; outline: as §1
Salmonella typhimurium [44] = assay: Antimicrobial activity against Salmonella enterica serovar Typhimurium CHS14 gyrA+ with GyrA D87G mutation; outline: as §1

## COc1c(N2CCNC(C)C2)c(F)cc2c(=O)c(C(=O)O)cn(C3CC3)c12 (centres undefined) [GATIFLOXACIN]
Salmonella typhimurium [1]
  MIC: < 0.015 µg/mL
Salmonella typhimurium [2]
  MIC: 0.5 µg/mL (≈ 1.33 µM)
Salmonella typhimurium [3]
  MIC: 0.03 µg/mL (≈ 0.0799 µM)
Salmonella typhimurium [4]
  MIC: 1 µg/mL (≈ 2.66 µM)
Salmonella typhimurium [5]
  MIC: 0.03 µg/mL (≈ 0.0799 µM)
Salmonella typhimurium [6]
  MIC: < 0.015 µg/mL
Salmonella typhimurium [7]
  MIC: 0.03 µg/mL (≈ 0.0799 µM)
Salmonella typhimurium [8]
  MIC: 0.5 µg/mL (≈ 1.33 µM)
Salmonella typhimurium [9]
  MIC: 0.06 µg/mL (≈ 0.16 µM)
Salmonella typhimurium [10]
  MIC: 1 µg/mL (≈ 2.66 µM)
Salmonella typhimurium [11]
  MIC: 4 µg/mL (≈ 10.7 µM)
Salmonella typhimurium [12]
  MIC: 0.12 µg/mL (≈ 0.32 µM)
Salmonella typhimurium [13]
  MIC: 4 µg/mL (≈ 10.7 µM)
Salmonella typhimurium [14]
  MIC: 0.06 µg/mL (≈ 0.16 µM)
Salmonella typhimurium [15]
  MIC: 0.06 µg/mL (≈ 0.16 µM)
Salmonella typhimurium [16]
  MIC: 0.03 µg/mL (≈ 0.0799 µM)
Salmonella typhimurium [17]
  MIC: 0.12 µg/mL (≈ 0.32 µM)
Salmonella typhimurium [18]
  MIC: 0.25 µg/mL (≈ 0.666 µM)
Salmonella typhimurium [19]
  MIC: < 0.015 µg/mL
Salmonella typhimurium [20]
  MIC: 0.06 µg/mL (≈ 0.16 µM)
Salmonella typhimurium [21]
  MIC: < 0.015 µg/mL
Salmonella typhimurium [22]
  MIC: 0.5 µg/mL (≈ 1.33 µM)
Salmonella typhimurium [23]
  MIC: 0.06 µg/mL (≈ 0.16 µM)
Salmonella typhimurium [24]
  MIC: 4 µg/mL (≈ 10.7 µM)
Salmonella typhimurium [25]
  MIC: 16 µg/mL (≈ 42.6 µM)
Salmonella typhimurium [26]
  MIC: 2 µg/mL (≈ 5.33 µM)
Salmonella typhimurium [27]
  MIC: 0.03 µg/mL (≈ 0.0799 µM)
Salmonella typhimurium [28]
  MIC: 0.25 µg/mL (≈ 0.666 µM)
Salmonella typhimurium [29]
  MIC: 0.03 µg/mL (≈ 0.0799 µM)
Salmonella typhimurium [30]
  MIC: < 0.015 µg/mL
Salmonella typhimurium [31]
  MIC: 0.5 µg/mL (≈ 1.33 µM)
Salmonella typhimurium [32]
  MIC: 0.06 µg/mL (≈ 0.16 µM)
Salmonella typhimurium [33]
  MIC: 0.06 µg/mL (≈ 0.16 µM)
Salmonella typhimurium [34]
  MIC: 0.25 µg/mL (≈ 0.666 µM)
Salmonella typhimurium [35]
  MIC: 0.06 µg/mL (≈ 0.16 µM)
Salmonella typhimurium [36]
  MIC: 8 µg/mL (≈ 21.3 µM)
Salmonella typhimurium [37]
  MIC: 0.06 µg/mL (≈ 0.16 µM)
Salmonella typhimurium [38]
  MIC: 0.06 µg/mL (≈ 0.16 µM)
Salmonella typhimurium [39]
  MIC: 0.5 µg/mL (≈ 1.33 µM)
Salmonella typhimurium [40]
  MIC: < 0.015 µg/mL
Salmonella typhimurium [41]
  MIC: < 0.015 µg/mL
Salmonella typhimurium [42]
  MIC: 0.5 µg/mL (≈ 1.33 µM)
Salmonella typhimurium [43]
  MIC: 0.5 µg/mL (≈ 1.33 µM)
Salmonella typhimurium [44]
  MIC: 0.03 µg/mL (≈ 0.0799 µM)
